Results published in ChEMBL document CHEMBL5046221, “Identification of Pyrimidine-Based Lead Compounds for Understudied Kinases Implicated in Driving Neurodegeneration” (J Med Chem, 2022).

Experiments:
[1] = target: MAP/microtubule affinity-regulating kinase 3 (Homo sapiens, UniProt P27448); test: Displacement of tracer K9 from NLuc fused MARK3 (unknown origin) expressed in HEK293 cells by NanoBRET assay; format: cell-based
[2] = Kinetic solubility of compound in PBS at pH 7.4 incubated for 24 hrs by chemiluminscent nitrogen detection method; format: physicochemical; conditions: buffer, pH 7.4, 24 h
Outline: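 Filtrates were quantified by total chemiluminescent nitrogen determination against a calibration curve, with correction for background nitrogen from DMSO and medium.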

[3] = target: Serine/threonine-protein kinase 32B (Homo sapiens, UniProt Q9NY57); test: Inhibition of full length recombinant human YANK2 using casein as substrate incubated for 120 mins in presence of [gamma-33P-ATP] by radiometric scintillation assay
Outline: (§1)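 Eurofins radiometric enzymatic assay with ATP at Km for each kinase. IC50 was derived from a 9-point dose–response curve run in duplicate.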

[4] = target: MAP kinase-interacting serine/threonine-protein kinase 2 (Homo sapiens, UniProt Q9HBH9); test: Inhibition of full length recombinant human MKNK2 using myelin basic protein as substrate incubated for 40 mins in presence of [gamma-33P-ATP] by radiometric scintillation assay
Outline: (§2)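 Eurofins radiometric kinase assay run at ATP equal to Km for each kinase. 9-point dose–response in duplicate gives the IC50.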

[5] = target: T1, Serine/threonine-protein kinase TBK1 (Homo sapiens, UniProt Q9UHD2); test: Displacement of tracer K5 from NLuc fused TBK1 (unknown origin) expressed in HEK293 cells by NanoBRET assay; format: cell-based
T1 sequence (Q9UHD2 whole entry): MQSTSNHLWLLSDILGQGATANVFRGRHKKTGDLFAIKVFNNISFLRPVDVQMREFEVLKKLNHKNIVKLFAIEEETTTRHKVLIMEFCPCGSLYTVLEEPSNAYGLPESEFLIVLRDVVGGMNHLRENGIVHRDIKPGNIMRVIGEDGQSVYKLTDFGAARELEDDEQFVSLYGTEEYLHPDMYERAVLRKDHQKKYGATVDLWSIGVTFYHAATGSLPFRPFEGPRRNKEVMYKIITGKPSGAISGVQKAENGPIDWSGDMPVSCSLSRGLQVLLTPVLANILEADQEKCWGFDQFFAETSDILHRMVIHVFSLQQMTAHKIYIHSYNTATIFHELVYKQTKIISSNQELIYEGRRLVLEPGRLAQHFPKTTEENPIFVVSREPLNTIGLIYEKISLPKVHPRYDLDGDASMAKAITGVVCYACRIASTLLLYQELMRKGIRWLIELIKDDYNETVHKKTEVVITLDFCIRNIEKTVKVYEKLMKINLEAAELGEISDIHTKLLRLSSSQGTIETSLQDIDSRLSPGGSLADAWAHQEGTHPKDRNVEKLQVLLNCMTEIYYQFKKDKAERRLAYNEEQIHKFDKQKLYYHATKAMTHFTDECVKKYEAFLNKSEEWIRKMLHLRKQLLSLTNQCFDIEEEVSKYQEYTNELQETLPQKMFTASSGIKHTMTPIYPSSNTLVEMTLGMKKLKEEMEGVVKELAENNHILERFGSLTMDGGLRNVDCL
Outline: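 HEK293 cells grown in DMEM with 10% FBS at 37 °C, 5% CO2. NanoBRET assay run in dose–response per manufacturer's protocol with tracer K-5 at 0.5 μM. SEM calculated for assays run more than once.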

[6] = target: T2, MAP/microtubule affinity-regulating kinase 4 (Homo sapiens, UniProt Q96L34); test: Displacement of tracer K5 from NLuc fused MARK4 (unknown origin) expressed in HEK293 cells by NanoBRET assay; format: cell-based
T2 sequence (Q96L34 whole entry): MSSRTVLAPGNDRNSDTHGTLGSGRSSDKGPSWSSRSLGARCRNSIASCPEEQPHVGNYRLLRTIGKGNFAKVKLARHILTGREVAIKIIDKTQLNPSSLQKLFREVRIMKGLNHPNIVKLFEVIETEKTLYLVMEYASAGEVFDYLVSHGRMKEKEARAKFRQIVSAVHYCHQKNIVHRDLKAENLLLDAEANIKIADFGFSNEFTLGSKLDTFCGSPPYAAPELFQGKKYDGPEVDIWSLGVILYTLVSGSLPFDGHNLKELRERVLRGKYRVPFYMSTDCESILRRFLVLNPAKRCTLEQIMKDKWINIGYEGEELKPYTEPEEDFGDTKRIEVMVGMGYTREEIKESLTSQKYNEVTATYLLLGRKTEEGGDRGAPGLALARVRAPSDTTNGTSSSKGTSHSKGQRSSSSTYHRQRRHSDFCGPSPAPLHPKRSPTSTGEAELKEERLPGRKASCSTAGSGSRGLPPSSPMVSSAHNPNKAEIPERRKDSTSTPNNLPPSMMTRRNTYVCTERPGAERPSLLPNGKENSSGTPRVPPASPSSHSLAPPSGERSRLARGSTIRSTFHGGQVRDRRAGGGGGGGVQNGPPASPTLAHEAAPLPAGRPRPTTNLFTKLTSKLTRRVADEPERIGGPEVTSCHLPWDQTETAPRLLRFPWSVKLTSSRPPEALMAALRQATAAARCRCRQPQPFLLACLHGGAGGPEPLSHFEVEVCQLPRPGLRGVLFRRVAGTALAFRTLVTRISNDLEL

[7] = target: T3, Serine/threonine-protein kinase 17A (Homo sapiens, UniProt Q9UEE5); test: Displacement of tracer K9 from NLuc fused DRAK1 (unknown origin) expressed in HEK293 cells by NanoBRET assay; format: cell-based
T3 sequence (Q9UEE5 whole entry): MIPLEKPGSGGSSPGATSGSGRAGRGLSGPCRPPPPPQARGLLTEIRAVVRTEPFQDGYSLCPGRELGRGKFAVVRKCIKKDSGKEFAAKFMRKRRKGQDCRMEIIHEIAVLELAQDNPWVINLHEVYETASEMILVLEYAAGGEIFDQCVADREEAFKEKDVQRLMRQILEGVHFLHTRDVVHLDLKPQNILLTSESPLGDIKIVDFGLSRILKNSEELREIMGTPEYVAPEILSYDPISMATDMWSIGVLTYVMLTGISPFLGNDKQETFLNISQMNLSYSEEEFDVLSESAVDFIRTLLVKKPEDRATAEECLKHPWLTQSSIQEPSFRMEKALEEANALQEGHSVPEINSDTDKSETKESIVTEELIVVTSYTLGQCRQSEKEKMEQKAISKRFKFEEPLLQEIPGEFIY

[8] = target: T4, Serine/threonine-protein kinase 17B (Homo sapiens) (UniProt O94768); test: Inhibition of full length recombinant human DRAK2 using KKRPQRRYSNVF as substrate at 1 uM incubated for 120 mins in presence of [gamma-33P-ATP] by radiometric scintillation assay relative to control
T4 sequence (whole entry): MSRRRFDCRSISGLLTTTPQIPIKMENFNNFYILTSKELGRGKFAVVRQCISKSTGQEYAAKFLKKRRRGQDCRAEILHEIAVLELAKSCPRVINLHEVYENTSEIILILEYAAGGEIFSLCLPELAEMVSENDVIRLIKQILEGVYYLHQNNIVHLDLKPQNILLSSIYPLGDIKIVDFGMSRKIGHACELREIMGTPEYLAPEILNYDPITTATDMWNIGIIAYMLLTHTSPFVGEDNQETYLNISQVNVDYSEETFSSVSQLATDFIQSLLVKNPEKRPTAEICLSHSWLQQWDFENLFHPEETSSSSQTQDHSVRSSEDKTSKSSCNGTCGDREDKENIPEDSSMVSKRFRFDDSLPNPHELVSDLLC
Outline: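 Eurofins radiometric kinase assay with ATP at Km for each kinase. Compound was tested at a single 1 μM concentration in duplicate, and the result is reported as percent of control.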

[9] = Effective permeability in PBS at 7.4 incubated for 5 hrs by PAMPA analysis; format: ADME; conditions: pH 7.4, 5 h
Outline: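 PAMPA: DMSO stocks were diluted in PBS pH 7.4 and placed in the donor compartment, with PBS pH 7.4 in the acceptor, for 5 h. Both compartments were quantified by CLND against a calibration curve, with background nitrogen correction. Effective permeability was calculated from donor and acceptor concentrations using measured rather than assumed solubility.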

[10] = target: T5, Leucine-rich repeat serine/threonine-protein kinase 2 (Homo sapiens, UniProt Q5S007); test: Inhibition of NanoLuc-fused LRRK2 (unknown origin) expressed in HEK293 cells incubated for 2 hrs by NanoBRET assay; format: cell-based
Outline: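 Cellular target engagement by NanoBRET in dose–response, done in singlicate by Carna Biosciences following the manufacturer's protocol. Compounds tested at concentrations up to 10 μM.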

[11] = target: Myosin light chain kinase 2, skeletal/cardiac muscle (Homo sapiens, UniProt Q9H1R3); test: Inhibition of full length recombinant human MYLK2 using KKLNRTLSFAEPG as substrate incubated for 40 mins in presence of [gamma-33P-ATP] by radiometric scintillation assay; outline: as §1
[12] = target: Serine/threonine-protein kinase NIM1 (Homo sapiens, UniProt Q8IY84); test: Inhibition of full length recombinant human NIM1 using KKKVSRSGLYRSPSMPENLNRPR as substrate incubated for 40 mins in presence of [gamma-33P-ATP] by radiometric scintillation assay; outline: as §1
[13] = target: T5, Leucine-rich repeat serine/threonine-protein kinase 2; test: Inhibition of recombinant human LRRK2 (970 to end residues) using RLGRDKYKTLRQIRQ as substrate incubated for 40 mins in presence of [gamma-33P-ATP] by radiometric scintillation assay; outline: as §2

T5 sequence (Q5S007 whole entry, the tested form may be a part): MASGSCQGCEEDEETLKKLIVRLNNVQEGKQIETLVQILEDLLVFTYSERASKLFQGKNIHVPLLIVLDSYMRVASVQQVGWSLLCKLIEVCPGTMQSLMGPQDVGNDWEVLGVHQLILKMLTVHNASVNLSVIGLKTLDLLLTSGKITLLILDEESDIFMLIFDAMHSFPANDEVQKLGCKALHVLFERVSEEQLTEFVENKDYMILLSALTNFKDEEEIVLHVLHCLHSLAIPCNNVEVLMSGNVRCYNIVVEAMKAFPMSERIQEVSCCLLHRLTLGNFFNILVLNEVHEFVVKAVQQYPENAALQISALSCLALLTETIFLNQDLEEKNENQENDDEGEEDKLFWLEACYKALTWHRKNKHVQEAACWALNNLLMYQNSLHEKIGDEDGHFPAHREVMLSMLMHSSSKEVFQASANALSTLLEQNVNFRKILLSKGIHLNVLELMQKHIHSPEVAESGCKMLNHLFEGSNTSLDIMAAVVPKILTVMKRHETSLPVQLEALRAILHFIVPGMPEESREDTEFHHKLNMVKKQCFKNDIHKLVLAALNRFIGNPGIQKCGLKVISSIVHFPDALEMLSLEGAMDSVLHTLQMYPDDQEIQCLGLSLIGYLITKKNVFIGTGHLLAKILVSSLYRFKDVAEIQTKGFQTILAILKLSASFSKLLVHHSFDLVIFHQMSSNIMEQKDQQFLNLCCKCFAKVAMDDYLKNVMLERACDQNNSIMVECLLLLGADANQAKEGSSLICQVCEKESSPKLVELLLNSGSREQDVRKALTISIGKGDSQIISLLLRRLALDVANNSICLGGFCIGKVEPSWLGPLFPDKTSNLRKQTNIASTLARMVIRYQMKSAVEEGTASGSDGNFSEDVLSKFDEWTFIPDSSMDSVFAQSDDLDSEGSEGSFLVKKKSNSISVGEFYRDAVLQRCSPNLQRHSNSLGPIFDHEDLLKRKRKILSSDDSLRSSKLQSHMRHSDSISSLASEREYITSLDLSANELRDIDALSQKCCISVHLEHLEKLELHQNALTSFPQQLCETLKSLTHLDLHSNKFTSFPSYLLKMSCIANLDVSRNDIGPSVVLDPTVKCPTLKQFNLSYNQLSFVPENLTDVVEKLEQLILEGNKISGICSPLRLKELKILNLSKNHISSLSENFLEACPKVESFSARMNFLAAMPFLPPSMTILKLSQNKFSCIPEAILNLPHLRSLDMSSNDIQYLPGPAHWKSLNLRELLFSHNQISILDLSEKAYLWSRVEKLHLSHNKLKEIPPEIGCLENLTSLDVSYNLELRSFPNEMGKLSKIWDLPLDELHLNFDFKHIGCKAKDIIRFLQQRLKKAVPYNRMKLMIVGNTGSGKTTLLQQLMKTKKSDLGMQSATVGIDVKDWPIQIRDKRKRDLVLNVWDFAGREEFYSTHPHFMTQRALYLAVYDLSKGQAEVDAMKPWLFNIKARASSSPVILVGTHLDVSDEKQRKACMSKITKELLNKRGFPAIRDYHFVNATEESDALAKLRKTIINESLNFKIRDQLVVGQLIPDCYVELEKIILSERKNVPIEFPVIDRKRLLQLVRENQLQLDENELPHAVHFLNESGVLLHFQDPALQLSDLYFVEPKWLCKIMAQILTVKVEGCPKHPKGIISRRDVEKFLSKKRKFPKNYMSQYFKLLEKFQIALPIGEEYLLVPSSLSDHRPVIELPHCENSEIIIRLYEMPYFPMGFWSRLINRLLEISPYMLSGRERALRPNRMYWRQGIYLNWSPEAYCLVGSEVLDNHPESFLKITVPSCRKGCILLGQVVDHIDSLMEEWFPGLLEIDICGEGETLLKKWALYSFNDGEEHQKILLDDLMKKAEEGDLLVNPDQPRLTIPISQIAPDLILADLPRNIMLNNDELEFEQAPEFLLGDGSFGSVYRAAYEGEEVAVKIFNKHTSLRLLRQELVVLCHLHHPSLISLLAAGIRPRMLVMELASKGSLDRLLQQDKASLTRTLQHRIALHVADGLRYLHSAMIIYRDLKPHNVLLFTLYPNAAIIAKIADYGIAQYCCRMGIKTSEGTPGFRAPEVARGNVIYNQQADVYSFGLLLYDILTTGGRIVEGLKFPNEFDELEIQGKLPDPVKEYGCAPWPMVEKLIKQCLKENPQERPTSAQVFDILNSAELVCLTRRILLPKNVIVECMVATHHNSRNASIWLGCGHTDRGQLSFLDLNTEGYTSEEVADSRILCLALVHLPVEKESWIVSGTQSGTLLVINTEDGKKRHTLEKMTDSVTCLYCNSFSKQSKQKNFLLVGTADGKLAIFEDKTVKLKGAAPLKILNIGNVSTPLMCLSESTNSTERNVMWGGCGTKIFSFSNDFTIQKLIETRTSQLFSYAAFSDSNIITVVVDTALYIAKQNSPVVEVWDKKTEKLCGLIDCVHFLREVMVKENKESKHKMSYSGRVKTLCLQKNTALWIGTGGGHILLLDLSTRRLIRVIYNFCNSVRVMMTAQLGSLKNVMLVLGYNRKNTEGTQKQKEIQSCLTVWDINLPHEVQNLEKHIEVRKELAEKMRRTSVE
MAP/microtubule affinity-regulating kinase 3, sequence (P27448 whole entry, the tested form may be a part): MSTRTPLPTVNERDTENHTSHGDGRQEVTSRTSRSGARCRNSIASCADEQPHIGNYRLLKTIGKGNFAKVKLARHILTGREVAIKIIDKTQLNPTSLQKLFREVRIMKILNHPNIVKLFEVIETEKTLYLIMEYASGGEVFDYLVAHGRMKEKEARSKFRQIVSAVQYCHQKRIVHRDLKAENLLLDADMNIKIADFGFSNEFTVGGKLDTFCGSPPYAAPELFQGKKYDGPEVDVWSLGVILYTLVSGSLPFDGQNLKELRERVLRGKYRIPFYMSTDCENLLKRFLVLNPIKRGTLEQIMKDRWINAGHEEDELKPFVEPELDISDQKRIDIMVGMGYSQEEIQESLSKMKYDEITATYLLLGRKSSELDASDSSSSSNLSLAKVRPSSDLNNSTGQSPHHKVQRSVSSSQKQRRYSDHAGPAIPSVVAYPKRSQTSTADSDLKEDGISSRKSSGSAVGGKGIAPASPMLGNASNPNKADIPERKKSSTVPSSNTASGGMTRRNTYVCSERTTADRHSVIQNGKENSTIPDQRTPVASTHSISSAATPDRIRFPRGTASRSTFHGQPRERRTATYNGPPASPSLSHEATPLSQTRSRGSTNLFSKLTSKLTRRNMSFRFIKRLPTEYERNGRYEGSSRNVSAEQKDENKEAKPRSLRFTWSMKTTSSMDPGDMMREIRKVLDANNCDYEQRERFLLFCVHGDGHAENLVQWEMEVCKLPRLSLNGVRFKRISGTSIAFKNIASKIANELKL
MAP kinase-interacting serine/threonine-protein kinase 2, sequence (Q9HBH9 whole entry): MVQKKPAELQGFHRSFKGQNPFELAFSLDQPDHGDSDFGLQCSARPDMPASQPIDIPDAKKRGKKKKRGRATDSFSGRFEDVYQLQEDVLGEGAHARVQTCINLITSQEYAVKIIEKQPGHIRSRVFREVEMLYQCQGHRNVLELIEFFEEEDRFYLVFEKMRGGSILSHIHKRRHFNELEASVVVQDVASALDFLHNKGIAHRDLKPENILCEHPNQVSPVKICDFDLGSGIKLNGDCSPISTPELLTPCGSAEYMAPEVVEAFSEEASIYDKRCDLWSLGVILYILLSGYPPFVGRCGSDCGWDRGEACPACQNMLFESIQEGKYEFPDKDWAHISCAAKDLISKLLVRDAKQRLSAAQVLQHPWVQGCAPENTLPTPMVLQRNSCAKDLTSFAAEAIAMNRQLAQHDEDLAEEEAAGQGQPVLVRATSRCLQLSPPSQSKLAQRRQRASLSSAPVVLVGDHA
Myosin light chain kinase 2, skeletal/cardiac muscle, sequence (Q9H1R3 whole entry): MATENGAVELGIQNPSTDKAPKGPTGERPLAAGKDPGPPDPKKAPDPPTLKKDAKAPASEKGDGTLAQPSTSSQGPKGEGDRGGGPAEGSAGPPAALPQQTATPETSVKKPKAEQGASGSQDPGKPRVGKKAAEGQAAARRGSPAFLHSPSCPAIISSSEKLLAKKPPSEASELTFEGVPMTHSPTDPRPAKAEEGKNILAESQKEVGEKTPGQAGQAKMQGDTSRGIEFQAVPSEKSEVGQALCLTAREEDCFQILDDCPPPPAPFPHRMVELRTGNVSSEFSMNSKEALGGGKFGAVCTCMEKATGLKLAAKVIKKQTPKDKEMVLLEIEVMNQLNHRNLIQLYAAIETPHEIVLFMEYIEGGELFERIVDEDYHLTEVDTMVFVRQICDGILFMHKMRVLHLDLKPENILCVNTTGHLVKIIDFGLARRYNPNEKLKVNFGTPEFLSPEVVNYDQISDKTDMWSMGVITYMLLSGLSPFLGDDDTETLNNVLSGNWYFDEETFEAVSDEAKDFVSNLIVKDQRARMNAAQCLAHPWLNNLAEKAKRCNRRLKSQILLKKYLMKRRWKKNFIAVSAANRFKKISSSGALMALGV
Serine/threonine-protein kinase NIM1, sequence (Q8IY84 whole entry): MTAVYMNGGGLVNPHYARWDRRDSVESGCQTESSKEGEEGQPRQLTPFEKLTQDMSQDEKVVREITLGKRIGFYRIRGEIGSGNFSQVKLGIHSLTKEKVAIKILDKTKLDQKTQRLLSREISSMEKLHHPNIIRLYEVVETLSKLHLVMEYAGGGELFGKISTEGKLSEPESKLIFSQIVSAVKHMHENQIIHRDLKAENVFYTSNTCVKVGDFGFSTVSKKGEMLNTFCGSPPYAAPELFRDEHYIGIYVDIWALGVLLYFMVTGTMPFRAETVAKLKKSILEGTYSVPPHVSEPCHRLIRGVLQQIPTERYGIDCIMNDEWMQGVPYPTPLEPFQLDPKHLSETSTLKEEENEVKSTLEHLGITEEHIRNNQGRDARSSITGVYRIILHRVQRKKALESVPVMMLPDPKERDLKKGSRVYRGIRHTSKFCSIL

| SMILES | IC50 [1] | Kinetic_solubility [2] | IC50 [3] | IC50 [4] | IC50 [5] | IC50 [6] | IC50 [7] | % control [8] | Peff [9] | IC50 [10] | IC50 [11] | IC50 [12] | IC50 [13] |
| --- | --- | --- | --- | --- | --- | --- | --- | --- | --- | --- | --- | --- | --- |
| Cc1nn(CC(F)(F)F)cc1Nc1nccc(NCCCNC(=O)C2CCC2)n1 | > 10 µM | 174.6 µM | > 10 µM | 2.87 µM | > 10 µM | > 10 µM | > 10 µM | 60% | 2.39 10^-6 cm/s |  |  |  |  |
| Cc1nn(CC(F)(F)F)cc1Nc1ncc(C2CC2)c(NCCc2c[nH]cn2)n1 | > 10 µM | 171 µM |  |  | > 10 µM | > 10 µM | > 10 µM | 59% | 3.89 10^-7 cm/s | > 10 µM | 1.12 µM | 4.4 µM | 0.089 µM |
